Assay [1] concerns the target T1, Hexokinase-1 (Rattus norvegicus) (UniProt P05708).
T1 sequence (whole entry): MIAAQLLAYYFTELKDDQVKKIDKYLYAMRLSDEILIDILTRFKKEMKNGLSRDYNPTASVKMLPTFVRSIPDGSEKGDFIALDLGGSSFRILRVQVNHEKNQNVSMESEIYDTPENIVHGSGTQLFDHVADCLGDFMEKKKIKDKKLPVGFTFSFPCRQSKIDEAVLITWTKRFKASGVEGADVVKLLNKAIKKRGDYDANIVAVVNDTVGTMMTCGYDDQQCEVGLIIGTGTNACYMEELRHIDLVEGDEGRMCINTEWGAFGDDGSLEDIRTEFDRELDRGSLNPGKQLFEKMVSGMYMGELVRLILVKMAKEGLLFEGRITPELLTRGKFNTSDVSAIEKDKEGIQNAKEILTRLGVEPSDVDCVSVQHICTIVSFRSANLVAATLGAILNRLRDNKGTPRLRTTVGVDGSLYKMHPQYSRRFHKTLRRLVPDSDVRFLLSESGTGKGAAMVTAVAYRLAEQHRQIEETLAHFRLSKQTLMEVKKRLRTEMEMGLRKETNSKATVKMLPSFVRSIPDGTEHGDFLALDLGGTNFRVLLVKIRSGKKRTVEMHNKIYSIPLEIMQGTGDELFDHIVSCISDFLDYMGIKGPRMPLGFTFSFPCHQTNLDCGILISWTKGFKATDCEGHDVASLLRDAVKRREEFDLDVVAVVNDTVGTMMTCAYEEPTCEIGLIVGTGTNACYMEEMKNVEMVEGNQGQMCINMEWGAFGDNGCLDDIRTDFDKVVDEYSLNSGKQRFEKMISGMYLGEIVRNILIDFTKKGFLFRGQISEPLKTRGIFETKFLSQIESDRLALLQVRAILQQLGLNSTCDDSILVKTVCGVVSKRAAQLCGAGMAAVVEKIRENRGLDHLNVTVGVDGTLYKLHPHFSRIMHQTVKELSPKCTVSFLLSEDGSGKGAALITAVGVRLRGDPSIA
As to the kind of experiment: Time dependent inhibition of Hexokinase type I activity after 6 h, at 22 degrees celsius, at 5 mM compound.

The target in assay [2] is T2, Hexokinase-3 (Rattus norvegicus) (UniProt P27926).
T2 sequence (whole entry): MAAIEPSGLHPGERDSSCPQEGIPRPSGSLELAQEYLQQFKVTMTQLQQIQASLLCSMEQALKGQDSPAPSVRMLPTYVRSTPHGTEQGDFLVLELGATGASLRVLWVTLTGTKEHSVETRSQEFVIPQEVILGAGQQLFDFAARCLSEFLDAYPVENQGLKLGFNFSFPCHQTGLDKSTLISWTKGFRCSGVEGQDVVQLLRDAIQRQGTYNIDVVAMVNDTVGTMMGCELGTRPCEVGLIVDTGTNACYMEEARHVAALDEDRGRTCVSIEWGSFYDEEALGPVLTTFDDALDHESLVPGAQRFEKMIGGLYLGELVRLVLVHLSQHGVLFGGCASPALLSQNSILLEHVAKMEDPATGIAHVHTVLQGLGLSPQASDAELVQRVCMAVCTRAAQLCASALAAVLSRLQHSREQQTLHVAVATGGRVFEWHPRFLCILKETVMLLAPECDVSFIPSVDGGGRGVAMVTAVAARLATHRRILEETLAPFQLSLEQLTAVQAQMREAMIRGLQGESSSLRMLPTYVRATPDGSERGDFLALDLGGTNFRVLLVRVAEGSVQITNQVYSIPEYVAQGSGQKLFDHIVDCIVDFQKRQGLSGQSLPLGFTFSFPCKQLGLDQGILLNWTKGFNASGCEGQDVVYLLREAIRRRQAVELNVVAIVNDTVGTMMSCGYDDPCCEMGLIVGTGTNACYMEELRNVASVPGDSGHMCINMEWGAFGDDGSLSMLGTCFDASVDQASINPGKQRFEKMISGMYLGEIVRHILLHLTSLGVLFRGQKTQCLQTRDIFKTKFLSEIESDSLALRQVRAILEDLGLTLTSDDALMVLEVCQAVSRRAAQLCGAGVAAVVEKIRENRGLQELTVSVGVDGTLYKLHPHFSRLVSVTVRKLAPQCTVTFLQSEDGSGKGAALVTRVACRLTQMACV
As to the kind of experiment: Substrate activity for rat hexokinase III as 1:1 Mg complex at 5.0 mM. The procedure, abridged: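 Hexokinase activity read at 22 °C as A340 change, coupled to glucose-6-phosphate dehydrogenase, in 0.05 M Tris-HCl pH 7.6 with 6.6 mM MgCl2, 10 mM α-D-glucose and 0.93 mM NADP. Donor was 5.0 mM MgATP derivative (1:1 Mg complex) in place of ATP. Yeast HK was isoelectric-focused. Rat HK I and III came from electrofocused liver extract, HK II from dialysed muscle extract.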

Assay [3] can be described thus: Tested for the velocity of 2.8 mM compound relative to that of 2.8 mM MgATP in the assay. The procedure, abridged: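 E. coli TK substrate test. 0.5 h after adding inhibitor, the mixture was diluted to 2.8 mM derivative in thymidine assay medium without ATP and with 1.42 mM MnCl2. Incubated 15 min at 37 °C, in the linear range. [14C]TMP formed was compared with that from 2.8 mM ATP under the same conditions.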

A word on the inhibition: it is the relative decrease from the control value, in per cent. Read a low inhibition as little suppression.

`Nc1ncnc2c1ncn2[C@@H]1O[C@H](COP(=O)(O)OP(=O)(O)OP(=O)(O)O)[C@@H](O)[C@H]1O` displayed an inhibition in assay [1] of 0%. In assay [2], the Relative velocity is 1. In assay [3], this compound gave a Velocity of 100%.

The values are drawn from ChEMBL document CHEMBL1122206, “Use of adenine nucleotide derivatives to assess the potential of exo-active-site-directed reagents as species- or isozyme-specific enzyme inactivators. 5. Interactions of adenosine 5'-triphosphate derivatives with rat pyruvate kinases, Escherichia coli thymidine kinase, and yeast and rat …” (1982).
